The record followed here is ChEMBL document CHEMBL4513216, “Probing the Open Global Health Chemical Diversity Library for Multistage-Active Starting Points for Next-Generation Antimalarials” (ACS Infect Dis, 2020).

This data set in a line: Toxicity liver stage against HepG2, at 10uM. The class given is cell-based. Details: test concentration 10 uM, cell line HepG2-A16-CD81EGFP. The following applies: human, HepG2-A16-CD81EGFP cells; read-out: INHIBITION
The method, boiled down: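 Uninfected HepG2-A16-CD81EGFP cells, 3 × 10^3 per well, 1536-well, plated on prespotted compound at 10 μM final, parasite-free screening media added to match infected plates; puromycin 10 μM positive, DMSO 0.5% negative; run in parallel with 48 h PbLuc assay at 37 °C, 5% CO2; viability by CellTiter-Glo luminescence, normalized to controls.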
In the case of `Cc1ccc(-c2c[nH]c([C@@H]3COCCN3Cc3cccnc3)n2)cc1`, the cytotoxicity at 10 µM came to 0.283%.

Take `CN(Cc1nnc2n1CCC2)C(=O)c1ccc2c(c1)OCCO2`: the cytotoxicity at 10 µM is -17.8%.

Take `CC(=O)c1cccc(S(=O)(=O)N2CCC(c3n[nH]c(C)n3)CC2)c1`: the cytotoxicity at 10 µM is -5.83%.

As to `Cc1cn[nH]c1C1CCCCN1C(=O)CCN1CCCCCC1` (configuration not stated), the cytotoxicity at 10 µM worked out at 5.7%.

Consider `CCCC(=O)N(CC)C(c1cccnc1)c1ccc2c(c1)CCO2` (configuration not stated), for which the cytotoxicity at 10 µM is 0.217%.

On to `COc1ccc(C2=NOC(C(=O)N3CCCc4ccccc43)C2)cc1` (configuration not stated), for which the cytotoxicity at 10 µM was determined as 0.863%.

Turning to `Cc1noc([C@@H]2CC[C@@H]3[C@@H](CCN3S(C)(=O)=O)O2)n1`, the cytotoxicity at 10 µM is -2.16%.

`CN(Cc1cccc(C(N)=O)c1)CC1CCCN1c1cccnn1` (configuration not stated): the cytotoxicity at 10 µM is -9.75%.

Regarding `COc1ncccc1NC(=O)c1[nH]nc(C(C)C)c1Br`, the cytotoxicity at 10 µM was found to be 17.1%.

With `COCCc1noc(C2CCCN(c3nc(N)nc4c3CCCC4)C2)n1` (configuration not stated), the cytotoxicity at 10 µM stood at 48.1%.

`COC(=O)c1ccn(COc2ccccc2Cl)n1`: the cytotoxicity at 10 µM came out at 8.99%.

With `CC(NCCn1cccn1)c1ccc(F)cc1F` (configuration not stated), the cytotoxicity at 10 µM is 1.99%.

Regarding `COc1ccc(C(=O)C2CCCN(Cc3cnn(C)c3C)C2)c(OC)c1` (configuration not stated), the cytotoxicity at 10 µM was -8.85%.

`O=C(CN1CCCC1Cn1cccn1)NC1CCOCC1` (configuration not stated): the cytotoxicity at 10 µM is -23.2%.

Regarding `O=c1c(S(=O)(=O)N2CCCC2)cccn1Cc1ccccc1Cl`, the cytotoxicity at 10 µM stood at 2.96%.

Take `O=C(Nc1ccc(-c2ccco2)cc1)C1CCCN(Cc2ccon2)C1` (configuration not stated): the cytotoxicity at 10 µM is 1.17%.

With `Cc1ccc(SC2CCCC2)c(C(=O)NCc2n[nH]c(=O)[nH]2)c1`, the cytotoxicity at 10 µM was -38.4%.

For the compound `CCNC(=O)N1CCCCC1CCNS(C)(=O)=O` (configuration not stated), the cytotoxicity at 10 µM was -7.71%.

As for `O=C1[C@@H]2CN(c3ncnc4sccc34)C[C@]2(C(=O)O)CN1CC1CC1`, the cytotoxicity at 10 µM was found to be 0.977%.

Consider `CCOC(=O)CNC(=O)N1CCCC(CNC(=O)c2ccco2)C1` (configuration not stated), for which the cytotoxicity at 10 µM was -10.9%.

As to `CC(C)C(NC(=O)Cc1ccccc1)C(=O)NCc1ccc(O)nc1` (configuration not stated), the cytotoxicity at 10 µM came out at 0.833%.

For `CCC(C)S(=O)(=O)N1CCc2nc(C3CCNCC3)ncc2C1` (configuration not stated), the cytotoxicity at 10 µM was -10.7%.

As to `Cc1cc(NC(C)Cc2cccs2)n2nccc2n1` (configuration not stated), the cytotoxicity at 10 µM came to 1.22%.

With `Cc1noc(-c2ccnc(Oc3ccc(CN4CCCC4)cc3F)c2)n1`, the cytotoxicity at 10 µM was determined as 15.7%.

Consider `Cc1nc(C)n(CC2CCCN2CC(=O)NCc2ccco2)n1` (configuration not stated), for which the cytotoxicity at 10 µM was -18.5%.

Take `O=C(NCCO)Nc1c(F)cccc1Oc1ccccc1`: the cytotoxicity at 10 µM worked out at 1.36%.

As to `Cc1ccc(NC(=O)CN2CCOCC2)c(F)c1`, the cytotoxicity at 10 µM is 5.76%.

As for `CCN1CCn2c(-c3cccc(F)c3)cnc2C12CCN(C(C)=O)CC2`, the cytotoxicity at 10 µM was -1.09%.

For the compound `COc1cc(C)ccc1S(=O)(=O)N[C@H]1CN(C(C)=O)C[C@@H]1C1CC1`, the cytotoxicity at 10 µM is 5.71%.

As for `O=C(c1ccnc(C2CCNCC2)c1)N1CCCC(CO)C1` (configuration not stated), the cytotoxicity at 10 µM was 3.9%.

For `CCCN(C(=O)c1cnc(C)cn1)c1nc2c(s1)CCc1c-2cnn1C`, the cytotoxicity at 10 µM is -28%.

For `Cc1cc(C(F)(F)F)nc(CCNC(C)Cn2cncn2)n1` (configuration not stated), the cytotoxicity at 10 µM was 12%.

Turning to `CC(=O)N1CCCN(C(C(=O)O)c2cccc(C)c2C)CC1` (configuration not stated), the cytotoxicity at 10 µM is -2.75%.

With `Cc1ccc(N2CC[C@H]3OCC[C@@]3(C(=O)N3CCCC3)C2)nn1`, the cytotoxicity at 10 µM was 2.46%.

As to `c1ccc(CO[C@H]2CO[C@@]3(CCN(Cc4ccoc4)C3)C2)nc1`, the cytotoxicity at 10 µM was -15.3%.

For the compound `CSc1[nH]c(=O)c(C(=O)N2CCCC2C2CCCC2)cc1C#N` (configuration not stated), the cytotoxicity at 10 µM is 5.58%.

With `CC(C)NCC1(COc2ccccc2)C[C@@H](O)[C@@H](O)C1` (some centres not stated), the cytotoxicity at 10 µM amounted to 0.67%.

Take `Cc1cc(C(=O)N2CCCC(c3nccn3Cc3ccncc3)C2)no1` (configuration not stated): the cytotoxicity at 10 µM turned out to be 0.471%.

Regarding `COc1ccc(C(=O)N2C[C@@H](NC(=O)N(C)C)[C@H](C(C)C)C2)c(OC)n1`, the cytotoxicity at 10 µM turned out to be 3.6%.

For the compound `O=C(c1cc2c([nH]c1=O)CCC2)N1CCCC1c1ccccn1` (configuration not stated), the cytotoxicity at 10 µM is -3.18%.

For the compound `Cn1cnc2cc(C(=O)NS(=O)(=O)c3ccc(F)cc3)ccc21`, the cytotoxicity at 10 µM was -8.95%.

As to `CS(=O)(=O)C1=C(O)C(=O)N(c2ccccc2)C1c1ccccc1` (configuration not stated), the cytotoxicity at 10 µM was -1.06%.

Take `CC(C)OCCNC(=O)C1CCC(=O)N(C2CCCC2)C1` (configuration not stated): the cytotoxicity at 10 µM is -12.5%.

Turning to `Cc1cccc(OCCNC(=O)CN2CCCC2c2noc(C)n2)c1` (configuration not stated), the cytotoxicity at 10 µM was -8.6%.

With `CNC(=O)c1cc(-c2ccccc2OC)[nH]n1`, the cytotoxicity at 10 µM was -2.77%.

As to `Cc1cc(C(=O)N2C[C@H]3CCC[C@@]3(CO)C2)c2ccc(F)cc2n1`, the cytotoxicity at 10 µM was 5.78%.

For the compound `CC(C)C(=O)N1CCN(c2cc(N(C)C)cnn2)CC1`, the cytotoxicity at 10 µM was -6.45%.

On to `Cc1nc(COCc2cnc3n2CCN(CC2CCC2)C3C)cs1` (configuration not stated), for which the cytotoxicity at 10 µM was -5.63%.

In the case of `C[C@@H]1CN(S(=O)(=O)N2CCCC2)C[C@@]1(O)C1CC1`, the cytotoxicity at 10 µM was -5.07%.

For `O=C(NCCc1ccc(I)s1)N1CCC1`, the cytotoxicity at 10 µM was -11.1%.

Consider `Cn1ccnc1CN1CC[C@@H](NS(C)(=O)=O)[C@@H]1Cc1cccnc1`, for which the cytotoxicity at 10 µM was 8.54%.

On to `c1ccc2c(c1)CCN(c1nc(-c3ccncc3)nc3c1CCNC3)C2`, for which the cytotoxicity at 10 µM amounted to 37.3%.

Regarding `COCc1ccc(C(=O)N2CCC(Oc3ccccc3)(C(=O)O)CC2)o1`, the cytotoxicity at 10 µM was 0.871%.

As to `CN(CC(N)=O)C(=O)c1cc(Cl)c(Cl)n1C`, the cytotoxicity at 10 µM is 8.56%.

In the case of `Cc1nc2ccnn2c(C)c1CCC(=O)N1CCN(C2CC2)CC1`, the cytotoxicity at 10 µM was -7.2%.

With `CS(=O)(=O)CCC(=O)N(Cc1c(F)cccc1F)C1CCCC1`, the cytotoxicity at 10 µM was -12.9%.

For the compound `CC(C)OCCC(=O)N1CCN(CC(O)c2ccccc2)CC1` (configuration not stated), the cytotoxicity at 10 µM is -8.09%.

With `Cc1nc(CN2CCOCC3(CCN(c4ncccn4)CC3)C2)cs1`, the cytotoxicity at 10 µM is 14.9%.

For the compound `O=C(c1cccnc1-n1cncn1)N1CCN(CC(F)(F)F)CC1`, the cytotoxicity at 10 µM worked out at 4.39%.

As for `COC(=O)C(CNC(=O)Nc1nncs1)Cc1cccc(C)c1` (configuration not stated), the cytotoxicity at 10 µM worked out at 6.53%.

Consider `NC(=O)CN1CCC(C(=O)NCCn2cc(Cl)cn2)CC1`, for which the cytotoxicity at 10 µM is -45.6%.

As for `Cc1cc2ccccc2n1CCC(=O)N1CCCC1Cn1cccn1` (configuration not stated), the cytotoxicity at 10 µM was 2.15%.

Turning to `CC(C)c1nn(C)c(N(C)C)c1CNC1CCCOc2ccccc21` (configuration not stated), the cytotoxicity at 10 µM was -13.1%.

`CCCNC(=O)c1cc(Br)cc(S(=O)(=O)N2CCOCC2)c1F`: the cytotoxicity at 10 µM was -5.12%.

Turning to `O=C(C1CNCCO1)N1CCCC(c2ccccc2)(c2ccccc2)C1` (configuration not stated), the cytotoxicity at 10 µM was determined as 12.2%.

With `COc1ccc(C2CCCN2c2ccnc(C)c2Cl)c(OC)c1` (configuration not stated), the cytotoxicity at 10 µM amounted to 28.4%.

As to `CC(C)(O)CN1CCN(C(=O)c2cccc3[nH]ncc23)CC1`, the cytotoxicity at 10 µM was 3.28%.

For the compound `CCc1ncc(C(=O)NCCN2CCNC2=O)cn1`, the cytotoxicity at 10 µM amounted to 0.069%.

Consider `Cc1nccn1-c1ccc(CNS(=O)(=O)N2CCCCC2C)cn1` (configuration not stated), for which the cytotoxicity at 10 µM is -11%.

As for `CS(=O)(=O)CCC(=O)NC1CC(c2cccc(Cl)c2)C1` (configuration not stated), the cytotoxicity at 10 µM is 1.36%.

Consider `COc1ccnc(N2CCN(C(=O)NCc3ccc(C)s3)CC2)n1`, for which the cytotoxicity at 10 µM is -2.45%.

For `CC(C)(C)c1csc(CN2CCN(S(=O)(=O)c3cccnc3)CC2)n1`, the cytotoxicity at 10 µM was determined as 3.21%.

For the compound `CC(=O)NCC(=O)N1CCCC1c1ccc(CN2CCOCC2)cn1` (configuration not stated), the cytotoxicity at 10 µM is -2.3%.

Turning to `O=C(c1ccccn1)N1CCn2cnc(COCC3CC3)c2C1`, the cytotoxicity at 10 µM stood at 11.4%.

For `CC(=O)N1CCC(NC(=O)NCCCc2cn[nH]c2C)CC1`, the cytotoxicity at 10 µM is -4.2%.

Regarding `CC(C)SCc1cccc(NC2CCN(C)C2=O)c1` (configuration not stated), the cytotoxicity at 10 µM amounted to 1.26%.

Consider `Cc1csc(CN2C[C@@H]3CN(C)CCO[C@@H]3C2)n1`, for which the cytotoxicity at 10 µM was -105%.

Regarding `CCCS(=O)(=O)N1C[C@@H]2C[C@H](C(=O)N3CCN(C)CC3)[C@H](C1)O2`, the cytotoxicity at 10 µM was 1.47%.

For `Cc1cccc(CNC[C@H]2Cn3cc(-c4ccccc4)nc3CO2)n1`, the cytotoxicity at 10 µM is -2.59%.

Consider `COCCN1CCCC12CCN(c1ncccn1)CC2`, for which the cytotoxicity at 10 µM was determined as 11.4%.

For `Cc1ncsc1C(=O)NCC1CCC2(CCNCC2)CO1` (configuration not stated), the cytotoxicity at 10 µM amounted to 19.1%.

For `Cc1cccc2c1nc(CCO)n2-c1ccc(N)nc1`, the cytotoxicity at 10 µM is -1.32%.

In the case of `Cc1cc(Oc2ccccc2)nc(C2CCCCN2)n1` (configuration not stated), the cytotoxicity at 10 µM is -2.64%.

Take `CCCSc1nc(O)c(CC)c(=O)n1-c1ccccc1`: the cytotoxicity at 10 µM was determined as 2.77%.

`O=C(c1c2c(N3CCCC3)ncnc2n2ccccc12)N1CCCC1`: the cytotoxicity at 10 µM is -70.7%.

`CC(C)n1cc(CN2CCCN(C(=O)CN3CCCC3=O)CC2)cn1`: the cytotoxicity at 10 µM was -27.5%.

Regarding `Cc1noc(C)c1CN1CCCC2(C1)CN(c1nccs1)CCO2` (configuration not stated), the cytotoxicity at 10 µM was 8.47%.

As to `CCCC1(NC(=O)C(c2ccc(F)cc2)N(C)C)CC1` (configuration not stated), the cytotoxicity at 10 µM is -37.1%.

On to `CCN1CCN(C(=O)c2scnc2C)CC1`, for which the cytotoxicity at 10 µM came to 11.7%.

Consider `CC(C)=CCC1(CO)CCCN(Cc2nccs2)C1` (configuration not stated), for which the cytotoxicity at 10 µM was -1.23%.

As for `Cc1ccccc1CC(=O)N1C[C@@H]2COC[C@]2(CN(C)C)C1`, the cytotoxicity at 10 µM came to 3.79%.

For the compound `CNC(=O)[C@@H]1CC[C@@H]2[C@@H](CCN2Cc2cn(C)c3ccccc23)O1`, the cytotoxicity at 10 µM turned out to be 10.7%.

`COc1ccccc1OCc1cc(C(=O)NC[C@@H]2CCCN2)n[nH]1`: the cytotoxicity at 10 µM was -3.81%.

With `CC(Cn1cccn1)NC(=O)NCc1ccc(S(N)(=O)=O)cc1` (configuration not stated), the cytotoxicity at 10 µM was 3.63%.

As to `CC(C)NC(=O)N1CCC2(CCCO2)C1` (configuration not stated), the cytotoxicity at 10 µM came out at 3.14%.

As for `CCc1ccc(C(=O)N2CCCCC2Cn2cccn2)o1` (configuration not stated), the cytotoxicity at 10 µM is -6.8%.

For the compound `O=C(NCCNC(=O)C1CCN(c2ncccn2)CC1)c1ccoc1`, the cytotoxicity at 10 µM was -9.99%.
